What is called MIC is the smallest concentration in the dilution series that meets the test's criterion for growth inhibition.

Converted amounts (≈) assume the structure as drawn. The source made the active and inactive calls. Where a SMILES comes first, the peptide text is derived from it.

For test [1], the system named is Spodoptera exigua. The test is described as follows: Insecticidal activity against beet armyworm eggs assessed as inhibition of insect growth at 28 degC after 6 days by lepidopteran diet assay. It is filed as functional. Particulars: 144 h. An outline of the steps:
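Beet armyworm eggs (8-10 per well) on artificial diet in 96-well plates. Test samples were applied in acetone-water (50:50), dried onto the diet surface, and tested at 0.98-500 ppm (of diet weight) in 2-fold steps. Plates were incubated 6 days at 28 °C. Value is the minimum concentration inhibiting growth relative to untreated control.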

In test [2] the test system is Spodoptera exigua. The test is described as follows: Insecticidal activity against beet armyworm assessed as circling dosed by ingestion from leaf after 18 hrs by lepidopteran limited ingestion exposure assay. In kind it is functional, organism-based.
The subject of test [3] is Trichoplusia ni. The test is described as follows: Insecticidal activity against cabbage looper assessed as body tremors dosed by ingestion from leaf after 18 hrs by lepidopteran limited ingestion exposure assay. In kind it is functional, organism-based.
Test [4] relates to Trichoplusia ni. The test is described as follows: Insecticidal activity against cabbage looper assessed as mortality dosed by ingestion from leaf after 24 hrs by lepidopteran limited ingestion exposure assay. It is filed as functional. The method in brief:
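Cabbage leaf disks (0.25 cm²) were each treated with 1 µL of a 5 mg/mL acetone solution and dried. Each disk was offered to one of six cabbage looper larvae for 24 h, held individually under ambient lab conditions. Solvent and untreated disk controls were included. Afterwards, mortality, intoxication symptoms and disk consumption were noted, and larvae were given artificial diet.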

The test system of test [5] is Spodoptera exigua. Put plainly: Insecticidal activity against fourth instar beet armyworm assessed as body tremors and partial paralysis after 1 hrs by BAW injection assay. It is filed as functional, organism-based.
Test [6] deals with Trichoplusia ni. The test is described as follows: Insecticidal activity against 3/4th instar cabbage looper assessed as intoxication topically dosed at 5 ug/larva after 24 hrs by lepidopteran topical assay.
Test [7] concerns Spodoptera exigua. Put plainly: Insecticidal activity against 3/4th instar beet armyworm assessed as intoxication and mortality topically dosed at 5 ug/larva after 24 hrs by lepidopteran topical assay.
For test [8], the system named is Spodoptera exigua. Put plainly: Insecticidal activity against 3/4th instar beet armyworm assessed as intoxication and mortality topically dosed at 2.5 ug/larva after 24 hrs by lepidopteran topical assay. In kind it is functional, organism-based.
Test [9] has as its system Trichoplusia ni. The test is described as follows: Insecticidal activity against 3/4th instar cabbage looper assessed as intoxication topically dosed at 2.5 ug/larva after 24 hrs by lepidopteran topical assay. In kind it is functional.
Test [10] has as its system Spodoptera exigua. The test is described as follows: Insecticidal activity against fourth instar beet armyworm assessed as body tremors and partial paralysis after 3 to 6 hrs by BAW injection assay. In kind it is functional.
Test [11] has as its system Spodoptera exigua. The test is described as follows: Insecticidal activity against fourth instar beet armyworm assessed as body tremors and partial paralysis after 24 hrs by BAW injection assay. In kind it is functional, organism-based. The method in brief:
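Six fourth-instar beet armyworm were each injected with 0.5 µL of a 20 mg/mL acetone solution (10 µg/insect). Solvent-only and untreated controls were included. Larvae were held singly with artificial diet under ambient conditions. Intoxication symptoms were scored at 1, 24 and 48 h, and mortality at 48 h.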

As to `CC(C)C[C@@H]1NC(=O)[C@H](Cc2ccccc2)N(C)C(=O)[C@H](C)NC(=O)c2ccccc2NC(=O)[C@H](Cc2ccc(O)cc2)N(C)C1=O` [CYCLOASPEPTIDE A] (HELM PEPTIDE1{[O=C(c1ccccc1N[*:1])[*:2]].A.[meF].L.[meY]}$PEPTIDE1,PEPTIDE1,1:R1-5:R2$$$V2.0), the MIC in test [1] was more than 500 µg/mL. The outcome in test [2] and in test [3] was Active. Further, the result in test [4], in test [5], in test [6] and in test [7] was inactive.
In the case of `CC[C@H]1CCC[C@H](O[C@H]2CC[C@H](N(C)C)[C@@H](C)O2)[C@@H](C)C(=O)C2=C[C@@H]3[C@@H](C=C[C@@H]4C[C@@H](O[C@@H]5O[C@@H](C)[C@H](OC)[C@@H](OC)[C@H]5OC)C[C@@H]34)[C@@H]2CC(=O)O1` [SPINOSYN A], the MIC in [1] came out at 0.02 µg/mL (≈ 0.0273 µM).
Turning to `CC(C)C[C@@H]1NC(=O)[C@H](Cc2ccccc2)N(C)C(=O)[C@H](C)NC(=O)c2ccccc2NC(=O)[C@H](Cc2ccccc2)N(C)C1=O` [CYCLOASPEPTIDE E] (HELM PEPTIDE1{[O=C(c1ccccc1N[*:1])[*:2]].A.[meF].L.[meF]}$PEPTIDE1,PEPTIDE1,1:R1-5:R2$$$V2.0), the MIC in test [1] stood at 10 µg/mL (≈ 16 µM). For the same compound, the outcome in test [8] and in test [11] was inactive. The results for the Activity in [9], in test [4] and in test [10] were 50%, 15% and 85%, respectively. In addition, the result in test [2] and in [3] was Active.
